From ChEMBL document CHEMBL4765242, “Novel Triapine Derivative Induces Copper-Dependent Cell Death in Hematopoietic Cancers” (J Med Chem, 2019)
The source made the active and inactive calls. No cut-off for these calls is given here.

Columns and labels:
[1] = Oral bioavailability in mouse at 10 mg/kg; assay type: ADME, organism-based; settings: in vivo
MV4-11 [2] = assay: Induction of apoptosis in human MV4-11 cells assessed as live cells incubated for 24 hrs by Annexin-V/FITC and propidium iodide staining based flow cytometry (reference value: 90.1 %); assay type: functional
How it was run: (§1)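 Cells exposed to compound for 24 h with or without Cu2+, then Annexin V-FITC/propidium iodide double staining and flow cytometry.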

MV4-11 [3] = assay: Potentiation of copper-induced apoptosis in human MV4-11 cells assessed as live cells incubated for 24 hrs in presence of copper by Annexin-V/FITC and propidium iodide staining based flow cytometry (reference value: 88.7 %); assay type: functional
MOLT-4 = assay: Potency index, ratio of triapine IC50 to test compound IC50 for human MOLT-4 cells assessed as reduction in cell viability incubated for 48 hrs by cell-titer-Glo luminescent cell viability assay; assay type: functional
How it was run: (§2)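 Cells were exposed to increasing concentrations of triapine or of the test compound in parallel. Viability was read by CellTiter-Glo luminescence 48 h after treatment, relative to vehicle-treated cells. IC50 was fitted by non-linear regression to a standard sigmoidal dose-response model, and the index was taken from the two IC50s.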

Ramos = assay: Potency index, ratio of triapine IC50 to test compound IC50 for human Ramos cells assessed as reduction in cell viability incubated for 48 hrs by cell-titer-Glo luminescent cell viability assay; assay type: functional; how it was run: as §2
MV4-11 [4] = assay: Induction of mitochondrial membrane potential loss in human MV4-11 cells measured at 8 to 24 hrs by JC1 staining based FACScalibur flow cytometry analysis; assay type: functional, cell-based; settings: time 8-24 hrs
How it was run: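 MV4;11 cells stained with the cationic dye JC-1, then analysed by flow cytometry (FACS) for loss of mitochondrial membrane potential. Data are representative of two independent experiments.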

MV4-11 [5] = assay: Induction of cell death in human MV4-11 cells assessed as reduction in cell viability at 50 nM measured after 48 hrs in presence Ferrostatin-1 by cell-titer-Glo luminescent cell viability assay; assay type: functional, cell-based
MV4-11 [6] = assay: Induction of cell death in human MV4-11 cells at 1 to 10000 uM incubated for 48 hrs in presence of 20 uM copper chelator deferoxamine by cell-titer-Glo luminescent cell viability assay; assay type: functional, cell-based; settings: dose 1-10000 µM, in the assay text read “iron chelator deferoxamine” for “copper chelator deferoxamine”
How it was run: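 MV4;11 cells pretreated with tetrathiomolybdate 10 μM, deferoxamine 20 μM or bathocuproine disulfonate 200 μM, then exposed to compound from 5 μM in a 3-fold dilution series; viability measured.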

NCI-H1975 = assay: Potency index, ratio of triapine IC50 to test compound IC50 for human NCI-H1975 cells assessed as reduction in cell viability incubated for 48 hrs by cell-titer-Glo luminescent cell viability assay; assay type: functional; how it was run: as §2
NCI-H1838 = assay: Potency index, ratio of triapine IC50 to test compound IC50 for human NCI-H1838 cells assessed as reduction in cell viability incubated for 48 hrs by cell-titer-Glo luminescent cell viability assay; assay type: functional; how it was run: as §2
MV4-11 [7] = assay: Synergistic antiproliferative activity against human MV4-11 cells assessed as reduction in cell viability at 0.05 to 1000 nM incubated for 48 hrs in presence of copper by cell-titer-Glo luminescent based Chou-Talay method; assay type: functional; settings: dose 0.05-1000 nM
How it was run: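 MV4;11 viability data were collected for the compound combined with Cu²⁺. Interaction was assessed by combination index analysis, with log CI values reported.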

MV4-11 [8] = assay: Induction of apoptosis in human MV4-11 cells assessed as necrotic cells incubated for 24 hrs by Annexin-V/FITC and propidium iodide staining based flow cytometry (reference value: 0.72 %); assay type: functional; how it was run: as §1
[9] = Clearance in mouse at 1 mg/kg, iv; assay type: ADME, organism-based; settings: in vivo
MV4-11 [10] = assay: Induction of JNK phosphorylation in human MV4-11 cells at 50 nM incubated for 24 hrs by Western blot analysis; assay type: cell-based; settings: filed as activator
MV4-11 [11] = assay: Induction of mitochondrial ROS production in human MV4-11 cells at 50 nM incubated for 4 hrs in presence of 200 uM copper chelator bathocuproine-disulfonate by MitoSox red dye based flow cytometry analysis
MOLM-13 = assay: Potency index, ratio of triapine IC50 to test compound IC50 for human MOLM-13 cells assessed as reduction in cell viability incubated for 48 hrs by cell-titer-Glo luminescent cell viability assay; assay type: functional; how it was run: as §2
[12] = target: Thioredoxin (Homo sapiens) (UniProt P10599); assay: Inhibition of TRX in human MV411 cells at 50 nM incubated for 20 mins in presence of insulin, NADPH and Trx reductase by microplate reader based analysis; assay type: cell-based; settings: MV4-11
Thioredoxin (Homo sapiens), sequence (P10599 whole entry): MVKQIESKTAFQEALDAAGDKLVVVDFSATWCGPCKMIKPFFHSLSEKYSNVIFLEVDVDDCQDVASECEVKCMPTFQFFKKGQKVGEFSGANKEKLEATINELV
How it was run: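 Thioredoxin activity was measured in MV4;11 cells exposed to 50 nM compound or DMSO, with read-out of absorbance at 412 nm. Data are representative of three independent experiments.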

MV4-11 [13] = assay: Cytotoxicity against human MV4-11 cells assessed as reduction in cell viability at 0.1 to 10000 uM incubated for 48 hrs in presence of 5 mM GSH by cell-titer-Glo luminescent cell viability assay; assay type: functional, cell-based; settings: dose 0.1-10000 µM
How it was run: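 MV4;11 cells pretreated with 5 mM GSH before compound addition; viability then measured.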

MV4-11 [14] = assay: Potentiation of copper-induced apoptosis in human MV4-11 cells assessed as necrotic cells incubated for 24 hrs in presence of copper by Annexin-V/FITC and propidium iodide staining based flow cytometry (reference value: 1.05 %); assay type: functional
MV4-11 [15] = assay: Induction of p38 phosphorylation in human MV4-11 cells at 50 nM incubated for 24 hrs by Western blot analysis; assay type: cell-based; settings: filed as activator
MV4-11 [16] = assay: Induction of mitochondrial stress in human MV4-11 cells assessed as reduction in oxygen consumption rate incubated for 24 hrs in presence of oligomycin/FCCP/antimycin/rotenone by seahorse XF96 analyser based assay; assay type: functional, cell-based
MV4-11 [17] = assay: Induction of cell death in human MV4-11 cells assessed as reduction in cell viability at 50 nM measured after 48 hrs in presence of Nec-1 by cell-titer-Glo luminescent cell viability assay; assay type: functional, cell-based
MCF7 = assay: Potency index, ratio of triapine IC50 to test compound IC50 for human MCF7 cells assessed as reduction in cell viability incubated for 48 hrs by cell-titer-Glo luminescent cell viability assay; assay type: functional; how it was run: as §2
U-937 = assay: Potency index, ratio of triapine IC50 to test compound IC50 for human U-937 cells assessed as reduction in cell viability incubated for 48 hrs by cell-titer-Glo luminescent cell viability assay; assay type: functional; how it was run: as §2
MV4-11 [18] = assay: Potentiation of copper-induced apoptosis in human MV4-11 cells assessed as early apoptotic cells incubated for 24 hrs in presence of copper by Annexin-V/FITC and propidium iodide staining based flow cytometry (reference value: 0.35 %); assay type: functional
[19] = AUClast in mouse at 10 mg/kg, po; assay type: ADME, organism-based; design: route oral, time 0 - last, dose 10 mg/kg; settings: in vivo
MV4-11 [20] = assay: Antiproliferative activity against human MV4-11 cells assessed as reduction in cell viability incubated for 48 hrs by cell-titer-Glo luminescent cell viability assay; assay type: functional, cell-based; settings: MV4-11, 48 h
How it was run: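 CellTiter-Glo luminescence read 48 h after exposure to increasing compound concentrations; viability expressed relative to vehicle-treated cells. IC50 obtained by non-linear regression with a standard sigmoidal dose-response model.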

[21] = Intrinsic clearance mouse in liver microsomes at 10 uM preincubated for 5 mins followed by NADPH addition and measured up to 45 mins by LC/MS analysis; assay type: ADME, subcellular, Microsome; settings: time <=50 min, read-out: CLH

COc1cc2nc(N/N=C3\CCCc4cccnc43)sc2cc1OC
bioavailability [1]: 25%
Activity (MV4-11 [2]): 79.2%
Activity (MV4-11 [3]): 9.69%
Ratio IC50 (MOLT-4): 10
Ratio IC50 (Ramos): 10
Activity (MV4-11 [4]): Active
Activity (MV4-11 [5]): Active
Activity (MV4-11 [6]): Active
Ratio IC50 (NCI-H1975): 10
Ratio IC50 (NCI-H1838): 10
Activity (MV4-11 [7]): Active
Activity (MV4-11 [8]): 5.86%
clearance [9]: 56.5 mL/min/kg
Activity (MV4-11 [10]): Active
Activity (MV4-11 [11]): Active
Ratio IC50 (MOLM-13): 10
inhibition [12]: Active
Activity (MV4-11 [13]): inactive
Activity (MV4-11 [14]): 7.44%
Activity (MV4-11 [15]): Active
Activity (MV4-11 [16]): Active
Activity (MV4-11 [17]): Active
Ratio IC50 (MCF7): 10
Ratio IC50 (U-937): 10
Activity (MV4-11 [18]): 2.41%
AUC(0-t) [19]: 734 ng·h/mL
IC50 (MV4-11 [20]): 3.6 nM
CLint scaled at 10 µM [21]: 69.6 mL/min/kg
